Laboratory results as given in the M2OR odorant receptor database.
Residue numbers refer to the chain shown, from its start.

Tests used:
Settings in all cases: stereoisomer not certain
OR6B3 (Homo sapiens) = molecular target: T1, OR6B3 (Homo sapiens) (UniProt Q8NGW1)
T1 sequence (whole entry): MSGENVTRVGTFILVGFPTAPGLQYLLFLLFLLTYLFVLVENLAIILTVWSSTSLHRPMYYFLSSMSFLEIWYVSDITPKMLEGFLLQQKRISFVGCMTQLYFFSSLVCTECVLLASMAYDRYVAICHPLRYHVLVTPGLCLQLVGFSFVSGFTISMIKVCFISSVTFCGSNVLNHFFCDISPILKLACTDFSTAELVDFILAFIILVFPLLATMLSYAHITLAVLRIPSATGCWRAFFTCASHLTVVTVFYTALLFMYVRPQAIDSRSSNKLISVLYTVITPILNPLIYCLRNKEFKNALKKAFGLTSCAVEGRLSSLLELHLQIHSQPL
In short: (§1)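 Transient luciferase assays in mammalian cell lines were common, though methods varied by source. The values come from published papers and their supplementary material, with extra details from the original authors when needed. Responsive refers to a measured signal the original authors judged statistically different from baseline, and non-responsive (inactive) to the remainder.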

OR6B3 T48I R131C = system: T2, OR6B3 T48I R131C
T2 sequence (whole entry): T1 sequence (whole entry) with T48I, R131C
In short: as §1

OR6C1 (Homo sapiens) = molecular target: T3, OR6C1 (Homo sapiens) (UniProt Q96RD1)
T3 sequence (whole entry): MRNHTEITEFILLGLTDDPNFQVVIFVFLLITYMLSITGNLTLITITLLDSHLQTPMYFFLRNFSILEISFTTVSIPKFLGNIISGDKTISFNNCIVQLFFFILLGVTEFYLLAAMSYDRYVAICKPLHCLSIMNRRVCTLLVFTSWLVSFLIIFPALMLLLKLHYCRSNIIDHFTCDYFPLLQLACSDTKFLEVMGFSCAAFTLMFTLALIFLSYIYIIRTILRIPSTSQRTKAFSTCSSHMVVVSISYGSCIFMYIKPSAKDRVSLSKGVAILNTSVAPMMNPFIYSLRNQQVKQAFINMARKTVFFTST
In short: as §1

OR6C1 C130Y H165D V246I = system: T4, OR6C1 C130Y H165D V246I
T4 sequence (whole entry): T3 sequence (whole entry) with C130Y, H165D, V246I
In short: as §1

OR6C2 (Homo sapiens) = molecular target: T5, OR6C2 (Homo sapiens) (UniProt Q9NZP2)
T5 sequence (whole entry): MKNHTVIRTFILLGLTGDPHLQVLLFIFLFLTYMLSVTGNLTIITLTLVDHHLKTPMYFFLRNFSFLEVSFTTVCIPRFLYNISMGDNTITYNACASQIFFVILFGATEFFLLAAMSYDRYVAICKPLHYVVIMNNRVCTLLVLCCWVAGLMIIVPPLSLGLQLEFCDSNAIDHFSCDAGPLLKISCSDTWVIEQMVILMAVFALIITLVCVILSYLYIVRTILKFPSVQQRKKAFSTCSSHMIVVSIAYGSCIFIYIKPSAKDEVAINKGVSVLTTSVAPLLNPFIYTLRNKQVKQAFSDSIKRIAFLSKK
In short: as §1

OR6C3 (Homo sapiens) = molecular target: T6, OR6C3 (Homo sapiens) (UniProt Q9NZP0)
T6 sequence (whole entry): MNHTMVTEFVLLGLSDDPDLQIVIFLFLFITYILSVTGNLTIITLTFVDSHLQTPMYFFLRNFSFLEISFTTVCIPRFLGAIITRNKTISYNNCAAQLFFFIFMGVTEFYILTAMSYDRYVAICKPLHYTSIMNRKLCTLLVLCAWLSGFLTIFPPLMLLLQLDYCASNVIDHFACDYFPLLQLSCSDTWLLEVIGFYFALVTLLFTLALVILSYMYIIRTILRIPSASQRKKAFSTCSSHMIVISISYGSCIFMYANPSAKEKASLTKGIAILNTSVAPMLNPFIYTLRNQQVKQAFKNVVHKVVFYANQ
In short: as §1

OR6C4 (Homo sapiens) = molecular target: T7, OR6C4 (Homo sapiens) (UniProt Q8NGE1)
T7 sequence (whole entry): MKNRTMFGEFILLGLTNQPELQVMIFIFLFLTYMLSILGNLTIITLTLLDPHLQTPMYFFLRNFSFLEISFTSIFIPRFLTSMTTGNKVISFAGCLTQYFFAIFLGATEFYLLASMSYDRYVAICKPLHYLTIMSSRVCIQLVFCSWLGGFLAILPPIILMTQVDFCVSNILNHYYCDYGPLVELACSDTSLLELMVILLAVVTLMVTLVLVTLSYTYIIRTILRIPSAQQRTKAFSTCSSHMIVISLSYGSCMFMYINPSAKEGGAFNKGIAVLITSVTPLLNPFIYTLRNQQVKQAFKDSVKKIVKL
In short: as §1

OR6C4 = system: T8, OR6C4
T8 sequence (whole entry): T7 sequence (whole entry) with I37V
In short: as §1

OR6C6 (Homo sapiens) = molecular target: T9, OR6C6 (Homo sapiens) (UniProt A6NF89)
T9 sequence (whole entry): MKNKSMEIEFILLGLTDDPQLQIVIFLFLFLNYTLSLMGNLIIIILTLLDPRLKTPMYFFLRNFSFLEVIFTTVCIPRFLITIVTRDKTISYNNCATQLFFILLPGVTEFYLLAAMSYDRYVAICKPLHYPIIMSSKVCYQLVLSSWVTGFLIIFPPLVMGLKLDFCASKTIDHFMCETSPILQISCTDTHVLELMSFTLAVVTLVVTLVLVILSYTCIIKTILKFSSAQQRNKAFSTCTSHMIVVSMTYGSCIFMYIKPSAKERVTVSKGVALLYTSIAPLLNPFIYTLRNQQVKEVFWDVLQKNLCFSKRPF
In short: as §1

OR6C6 M6I = system: T10, OR6C6 M6I
T10 sequence (whole entry): T9 sequence (whole entry) with M6I
In short: as §1

Measured: odorant receptor agonist call;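 further: active if original authors judged signal statistically different from baseline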

CCCCCCC=CCCC=O
inactive: all assays above

CC(CO)CS (configuration not stated)
inactive: OR6B3 (Homo sapiens) | OR6C1 (Homo sapiens) | OR6C2 (Homo sapiens) | OR6C3 (Homo sapiens) | OR6C4 (Homo sapiens) | OR6C6 (Homo sapiens)

CC1CCCCCCCCCCCCC(=O)C1 (configuration not stated)
inactive: OR6B3 (Homo sapiens) | OR6C1 (Homo sapiens) | OR6C2 (Homo sapiens) | OR6C3 (Homo sapiens) | OR6C4 (Homo sapiens) | OR6C6 (Homo sapiens)

CCCC(S)CCOC(C)=O (configuration not stated)
inactive: all assays above

CCC(S)C(C)CO (configuration not stated)
inactive: OR6B3 (Homo sapiens) | OR6C1 (Homo sapiens) | OR6C2 (Homo sapiens) | OR6C3 (Homo sapiens) | OR6C4 (Homo sapiens) | OR6C6 (Homo sapiens)

CC(=O)c1c(C)c([N+](=O)[O-])c(C(C)(C)C)c([N+](=O)[O-])c1C
inactive: OR6B3 (Homo sapiens) | OR6C1 (Homo sapiens) | OR6C2 (Homo sapiens) | OR6C3 (Homo sapiens) | OR6C4 (Homo sapiens) | OR6C6 (Homo sapiens)

CC1=C(O)C(=O)OC1C (configuration not stated)
inactive: all assays above

CCCCC(S)C(C)CO (configuration not stated)
inactive: OR6B3 (Homo sapiens) | OR6C1 (Homo sapiens) | OR6C2 (Homo sapiens) | OR6C3 (Homo sapiens) | OR6C4 (Homo sapiens) | OR6C6 (Homo sapiens)

CC1=C(O)C(=O)C(C)O1 (configuration not stated)
inactive: all assays above

Cc1cnc(C)c(C)n1
inactive: all assays above

CCCCCC(=O)C(C)C(C)=O (configuration not stated)
inactive: OR6B3 (Homo sapiens) | OR6C1 (Homo sapiens) | OR6C2 (Homo sapiens) | OR6C3 (Homo sapiens) | OR6C4 (Homo sapiens) | OR6C6 (Homo sapiens)

CC1=NC(C)C(C)S1 (configuration not stated)
inactive: all assays above

CCCCCC(S)C(C)CO (configuration not stated)
inactive: OR6B3 (Homo sapiens) | OR6C1 (Homo sapiens) | OR6C2 (Homo sapiens) | OR6C3 (Homo sapiens) | OR6C4 (Homo sapiens) | OR6C6 (Homo sapiens)

CCC1OC(=O)C(O)=C1C (configuration not stated)
inactive: all assays above

CCC1OC(C)=C(O)C1=O (configuration not stated)
inactive: all assays above
